Compound activity (PubChem BioAssay)
A selection: hits, their analogues and other compounds. The true share with any hit is near 4.3%.
ALR H2O2 inh = human ALR oxidase inhibition via reduced H2O2. P55789. purified ALR, DTT oxidation, H2O2 HRP-luminol luminescence. inhibition, % (test concentration not listed). 3.8% of 290,000 active. AID 485317;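 active = mean replicate inhibition above about 79%, with every replicate also reaching it, limit read from the data; inconclusive = only one of the two criteria met; inactive = mean below limit and not every replicate reaching it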
Target sequence (P55789 whole entry, looked up): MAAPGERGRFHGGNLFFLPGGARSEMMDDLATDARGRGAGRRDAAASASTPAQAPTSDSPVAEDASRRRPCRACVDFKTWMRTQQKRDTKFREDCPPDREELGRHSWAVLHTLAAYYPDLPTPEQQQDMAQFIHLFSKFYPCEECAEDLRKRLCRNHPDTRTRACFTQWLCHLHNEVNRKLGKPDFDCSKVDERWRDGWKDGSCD
CAL PDZ FP-1 = inhibitors of human CAL PDZ peptide binding; Q9HD26; purified CAL PDZ, TMR-peptide fluorescence polarization, 1 h; inhibition, % at 20 µM; 0.02% of 330,000 active; AID 504414;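 active = highest replicate inhibition of at least 40%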;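 also: plate controls were DMSO neutral control wells for no effect and unlabeled competitor peptide control wells for full effect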
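material = purified tagged CAL PDZ domain construct (CerCALP) | compound dosing = 20 µM, one dose | times = 1 h at RT | measured by = fluorescence polarization from S- and P-plane intensities, G-factor corrected | read-out = inhibition from polarization loss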
Dyrk1A ADPGlo = blocks rat Dyrk1A kinase activity | ADP-Glo luminescence, NFATc1 peptide | AID 504441 | 0.43% of 310,000 active | inhibition, % at 12.5 µM | Q63470; in the data active = inhibition above about 50%;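 also: plate controls were vehicle with enzyme for no effect and no enzyme for full effect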
Rtt109 Vps75 = inhibitors of Candida albicans Rtt109/Vps75 histone acetyltransferase | Q5AAJ8 | purified Rtt109/Vps75, ThioGlo CoA-SH fluorescence, 4 h | inhibition, % at 34.9 µM | 0.16% of 330,000 active;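 active = inhibition of at least 50% in every replicate; inconclusive = best replicate reaches 50% inhibition but some replicates fall short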
Target sequence (Q5AAJ8 whole entry, looked up): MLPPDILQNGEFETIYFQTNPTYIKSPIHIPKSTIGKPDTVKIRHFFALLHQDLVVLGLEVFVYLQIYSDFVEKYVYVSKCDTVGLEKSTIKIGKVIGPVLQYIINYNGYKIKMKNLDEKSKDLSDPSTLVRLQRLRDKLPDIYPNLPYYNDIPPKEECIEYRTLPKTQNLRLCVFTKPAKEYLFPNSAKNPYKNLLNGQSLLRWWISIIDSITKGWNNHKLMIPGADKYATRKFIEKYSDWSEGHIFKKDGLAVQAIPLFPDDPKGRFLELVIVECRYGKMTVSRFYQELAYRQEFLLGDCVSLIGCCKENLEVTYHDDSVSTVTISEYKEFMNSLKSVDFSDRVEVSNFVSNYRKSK
CAL PDZ FP-2 = CAL PDZ (human) peptide binding inhibition. Q9HD26. purified CAL PDZ, TMR-peptide fluorescence polarization, 1 h. inhibition, % at 24.9 µM. 0.92% of 300,000 active. AID 602252;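 active = mean inhibition of at least 30% with at least half of replicates also reaching 30%; inconclusive = no clear call, values can overlap the other calls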;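 also: 0% = DMSO neutral control and 100% = excess unlabeled competitor peptide PRC23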
Numbers without * were called inactive; u = inconclusive; x = not tested or not shown.

SMILES	ALR H2O2 inh	CAL PDZ FP-1	Dyrk1A ADPGlo	Rtt109 Vps75	CAL PDZ FP-2
CN(C)CCNC(=O)/C=C/c1cn(-c2ccccc2)nc1-c1cc2ccccc2oc1=O	-6	-4	3	-9	-5
O=C(O)c1ccc(CSc2nc3ccccc3o2)cc1	97*	-1	2	-3	1
CC1=CC(=O)C=C(C)C1=NOC(=O)/C=C\c1ccccc1	98*	0	12	2	2
CCOc1ccccc1NC(=O)N1CCCC(c2nc(-c3ccc(C)o3)no2)C1 (stereo not drawn)	2	-1	3	0	76*
O=C(CSc1ccc(Br)cc1)NCC1(N2CCCCC2)CCCCC1	x	-1	-5	-6	-7
CCOC(=O)Oc1ccc2c(=O)c(Oc3cccc(C)c3)coc2c1	96*	-2	-3	6	-5
O=S(=O)(NN1CCOCC1)c1ccc(Cl)s1	-6	-2	22	18	-2
CC(NC(C(=O)c1ccccc1)c1ccccc1)c1ccccc1 (stereo not drawn)	x	-2	-3	x	-2
Cc1ccc(NC2CCCN(C(=O)c3cnsn3)C2)cc1C (stereo not drawn)	99*	-3	-5	-1	-3
COc1ccc(CCC(=O)N2CCCC(Nc3ccccc3)C2)cc1OC (stereo not drawn)	98*	-1	-4	-4	7
CCCC1(CCC)NC(=O)N(CC(=O)Nc2ccc(Cl)c(S(=O)(=O)N3CCOCC3)c2)C1=O	-3	-2	x	-4	x
O=C(CSc1n[nH]c(-c2ccccc2Cl)n1)NC1CCCCC1	4	-2	3	51*	-5
COc1cccc(NC(=O)CN2C(=O)NC3(CCc4ccccc43)C2=O)c1 (stereo not drawn)	-7	-2	x	-9	73*
COc1cc(NC(=O)CSc2nc3[nH]c(=O)cc(O)c3s2)cc(OC)c1OC	99*	-2	0	-2	-5
CCOC(=O)C1=C(C)NC(=NC)SC1c1ccccc1 (stereo not drawn)	5	0	-2	2	0
COc1ccc2c(c1OC)C(=O)N1c3ccccc3N=C(c3ccc([N+](=O)[O-])cc3)CC21 (stereo not drawn)	97*	1	-5	4	-3
O=C(CSc1ccc(-c2ccco2)nn1)Nc1ccccc1	98*	-2	x	5	-3
CCOc1ccc(CCNC(=O)CS(=O)Cc2nc(-c3ccc(OC)cc3)oc2C)cc1OCC (stereo not drawn)	99*	-3	0	-1	-1
O=C(NC1CCCCC1)Oc1cc2oc(=O)sc2cc1Br	71	-1	x	59*	1
O=C(COc1ccc(Br)cc1F)Nc1nnc(C2CC2)s1	0	0	x	-2	-4
CCOc1ccc(CSC2=NCCN2)cc1[N+](=O)[O-]	99*	-3	3	39	-2
OC1CCN(C(=S)Nc2ccc(Nc3ccccc3)cc2)CC1	99*	-1	-1	-6	-2
CCc1nnc(NS(=O)(=O)c2ccc(NC(=O)OC)cc2)s1	98*	-2	3	0	-2
O=C1NC[C@H](Cc2ccccc2)N(C[C@H]2CCCN2C[C@H](Cc2ccc(O)cc2)N2C[C@H](Cc3ccc(O)cc3)N(CC3CCCCCC3)C(=O)C2=O)C1=O	x	-1	x	-1	1
O=C(O)C1CSC(c2ccco2)N1 (stereo not drawn)	-6	0	5	22	3
SMILES	ALR H2O2 inh	CAL PDZ FP-1	Dyrk1A ADPGlo	Rtt109 Vps75	CAL PDZ FP-2
COc1ccc(-c2c(C)nn3c(N)c(-c4ccccc4)cnc23)cc1OC	17	0	-3	-1	-4
CC(C)NC(=O)CSc1nnc(CNC(=O)OC(C)(C)C)n1C	-3	0	-2	0	84*
COc1cc(NS(=O)(=O)c2ccc(NC(=O)c3cccnc3)cc2)ncn1	-11	0	2	0	0
O=C(O)CC/C(=N\NC(=O)CNC(=O)/C=C/c1ccccc1)c1ccccc1	0	1	5	21	4
Cn1ccnc1SCC(=O)Nc1cccc(O)c1	-10	-1	-7	10	0
CCOC(=O)c1csc(Nc2nc3ccc(F)cc3s2)n1	x	0	11	-5	39*
O=C(O)CCCNc1ccc(S(=O)(=O)N2CCCCC2)cc1	-4	3	30	2	2
O=C(O)c1ccc(Nc2nc3ccccc3nc2NS(=O)(=O)c2ccc(F)cc2)cc1	98*	-1	4	3	-2
CCN(CC)S(=O)(=O)c1ccc(OC)c(NC(=O)C2CC(=O)N(c3ccc(C)cc3)C2)c1 (stereo not drawn)	0	-3	-71	3	-2
O=C(c1ccc(=O)oc1)N1CCCc2ccccc21	89*	0	0	0	-4
NC(=O)/C(=C/c1ccco1)NC(=O)/C=C/c1ccccc1	-9	-1	4	1	-1
CCOC(=O)CSCC(=O)Nc1cc(C)ccc1C	98*	-3	6	3	x
CCOc1ccc(NC(=O)NCCN2CCN(c3cccc(C)c3C)CC2)cc1	-11	1	6	5	-3
S=C(Nc1ccccc1)N1CCC(C2CCN(C(=S)Nc3ccccc3)CC2)CC1	-4	x	x	x	x
CCCCC(NC(=O)Cc1c(C)c2cc3c(C)c(C)oc3c(C)c2oc1=O)C(=O)O (stereo not drawn)	97*	-4	5	9	-9
COc1cc(N/N=C(\C)c2ccc(O)c(C)c2)nc(-c2ccccc2)n1	10	0	2	-8	-1
O=C(O)c1ccc(/C=N/NC(=O)c2cc3ccccc3cc2O)cc1	-1	-1	x	-5	46*
Cc1scc(-c2n[nH]c(=S)n2C(C)c2ccccc2)c1C (stereo not drawn)	83*	-1	-2	-1	-2
CC(=O)c1ccc(NC(=O)c2cc(C)nc3ccccc23)cc1	3	1	9	3	x
O=C(NNC1=C(C(=O)C(F)(F)F)CCC1)c1ccccc1Cl	x	0	4	8	-2
Cc1ccc(CNC(=O)CS(=O)(=O)Cc2nc(-c3ccccc3F)oc2C)cc1	-10	-2	-8	-4	x
Cc1nc(SCc2ccc(Cl)c(Cl)c2)ncc1C(=O)O	97*	x	0	9	-8
Cc1sc2nc(CSC(C)C(=O)Nc3ccc(Cl)cn3)[nH]c(=O)c2c1C (stereo not drawn)	9	0	-2	-6	-3
Cn1ccnc1SCC(=O)c1cccc(C(F)(F)F)c1	24	-3	-1	-6	-11
CCCCNC(=S)NNC(=O)c1c(C)nc2ccccn12	34	-1	1	x	-2
SMILES	ALR H2O2 inh	CAL PDZ FP-1	Dyrk1A ADPGlo	Rtt109 Vps75	CAL PDZ FP-2
CC(=O)CSc1nc2c(c(=O)[nH]c(=O)n2C)n1Cc1cccc(Br)c1	-8	-1	2	0	57*
CCOc1cc(N2CCOCC2)c(OCC)cc1NC(=O)c1ccc(C)cc1	-21	-1	x	2	-1
Cc1ccccc1CSCC(=O)N1CCN(c2ccccc2)CC1	99*	-3	1	5	-2
CCOC(=O)c1[nH]ncc1[C@@H]1C[C@H]2CN(Cc3cccc(Cl)c3)C(=O)[C@]23CCCN13	-1	-1	-4	4	46*
O=C1OC(Nc2ccc3c(c2)OCO3)c2ccccc21 (stereo not drawn)	99*	1	x	5	-4
OC1(c2ccc3ccccc3c2)CCN(Cc2ccccc2)C1 (stereo not drawn)	-14	-1	5	-3	38*
Cc1ccc(/C=N/N=C2/NC(=O)C(CC(=O)N3CCOCC3)S2)cc1 (stereo not drawn)	4	-1	2	4	1
O=C(CSc1nc2ccccc2[nH]1)Nc1ccc(N2CCOCC2)cc1	99*	1	-8	-6	-2
COc1cc(C(=O)N/N=C(\C)Cn2nc([N+](=O)[O-])cc2C)ccc1O	83*	1	10	-2	17
CN(C)S(=O)(=O)c1ccc(C(=O)OCC2COC(C)(C)O2)cc1 (stereo not drawn)	x	1	-3	7	x
